Data from ChEMBL document CHEMBL1144782, “Isoindolo[2,1-a]quinoxaline derivatives, novel potent antitumor agents with dual inhibition of tubulin polymerization and topoisomerase I” (2008).
Several values for one entry are separate records, joined by “and”; a condition that tells them apart may be missing. Equal entries are not always repeated.

Assays:
Type in all cases: functional
CCRF-CEM [1] = experiment: Antitumor activity against human CCRF-CEM cells
Summary of the method: (§1)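 Run by the NCI in its in vitro disease-oriented screen of about 60 human tumour cell lines. For each line it reports pGI50 (50% net growth inhibition), pTGI (total growth inhibition) and pLC50 (50% net cell death), each as –log molar concentration. Where an effect was not reached within the tested range, the highest tested concentration was used.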

MCF7 [2] = experiment: Growth inhibition of human multidrug-resistant MCF7 cells after 72 hrs by MTT assay; conditions: MCF7, 72 h
Summary of the method: (§2)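 Growth inhibition by MTT after 72 h incubation. Resistant sublines: LoVoDoxo and MCF-7 MDR were kept in 0.1 µg/mL doxorubicin; CEMVbl-100 was selected against vinblastine. GI50 given as mean ± SEM of three independent experiments. Resistance index is resistant-line GI50 over parental GI50.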

A498 = experiment: Antitumor activity against human A498 cells; summary of the method: as §1
OVCAR-4 = experiment: Antitumor activity against human OVCAR4 cells; summary of the method: as §1
OVCAR-3 = experiment: Antitumor activity against human OVCAR-3 cells; summary of the method: as §1
MCF7 [3] = experiment: Growth inhibition of human MCF7 cells after 72 hrs by MTT assay; conditions: MCF7, 72 h; summary of the method: as §2
SF-539 = experiment: Antitumor activity against human SF539 cells; summary of the method: as §1
PC-3 = experiment: Antitumor activity against human PC3 cells; summary of the method: as §1
CCRF-CEM [4] = experiment: Growth inhibition of human vinblastine-resistant CEM cells after 72 hrs by MTT assay; summary of the method: as §2
NCI-H226 = experiment: Antitumor activity against human NCI-H226 cells; summary of the method: as §1
A549 = experiment: Antitumor activity against human A549 cells; summary of the method: as §1
[5] = Antitumor activity against human […] cells; summary of the method: as §1
MDA-MB-435 = experiment: Antitumor activity against human MDA-MB-435 cells; summary of the method: as §1
SNB-75 = experiment: Antitumor activity against human SNB75 cells; summary of the method: as §1
OVCAR-5 = experiment: Antitumor activity against human OVCAR5 cells; summary of the method: as §1
[6] = Antitumor activity against human NCI-H322 cells; summary of the method: as §1
COLO 205 = experiment: Antitumor activity against human COLO205 cells; summary of the method: as §1
SK-MEL-28 = experiment: Antitumor activity against human SKMEL28 cells; summary of the method: as §1
TK-10 = experiment: Antitumor activity against human TK10 cells
Summary of the method: (§3)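 NCI 60-cell-line screen. Parameters were GI50 (50% net growth inhibition), TGI and LC50, each reported as –log molar concentration. Where an effect was not reached within the tested range, the highest tested concentration was used in the calculation.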

HOP-62 = experiment: Antitumor activity against human HOP62 cells; summary of the method: as §1
SF-268 [7] = experiment: Cell viability against human SF268 cells at 10 uM
HCT-15 = experiment: Antitumor activity against human HCT15 cells; summary of the method: as §1
HCT-116 = experiment: Antitumor activity against human HCT116 cells; summary of the method: as §1
MCF7 [8] = experiment: Cell viability against human MCF7 cells at 10 uM
U-251 = experiment: Antitumor activity against human U251 cells; summary of the method: as §3
HT-29 = experiment: Antitumor activity against human HT29 cells; summary of the method: as §1
NCI-H460 [9] = experiment: Antitumor activity against human NCI-H460 cells; summary of the method: as §1
CCRF-CEM [10] = experiment: Resistance index, Ratio of GI50 for human vinblastine-resistant CEM cells to GI50 for human CEM cells
HCC 2998 = experiment: Antitumor activity against human HCC2998 cells; summary of the method: as §1
MOLT-4 = experiment: Antitumor activity against human MOLT4 cells; summary of the method: as §1
SNB-19 = experiment: Antitumor activity against human SNB19 cells; summary of the method: as §1
UACC-257 = experiment: Antitumor activity against human UACC257 cells; summary of the method: as §3
NCI-H460 [11] = experiment: Cell viability against human NCI-H460 cells at 10 uM
SF-268 [12] = experiment: Antitumor activity against human SF268 cells; summary of the method: as §1
SW-620 = experiment: Antitumor activity against human SW620 cells; summary of the method: as §3
SK-MEL-2 = experiment: Antitumor activity against human SKMEL2 cells; summary of the method: as §1
EKVX = experiment: Antitumor activity against human EKVX cells; summary of the method: as §1
NCI/ADR-RES = experiment: Antitumor activity against human NCI/ADR-RES cells; summary of the method: as §1
OVCAR-8 = experiment: Antitumor activity against human OVCAR8 cells; summary of the method: as §1
IGROV-1 = experiment: Antitumor activity against human IGROV1 cells; summary of the method: as §1
T47D = experiment: Antitumor activity against human T47D cells; summary of the method: as §3
[13] = read-out: Log LC50 (the source's name) (converted)

**Q.** Which results are given for `O=c1[nH]c2ccccc2n2cc3ccccc3c12`?
**A.** GI50 (CCRF-CEM [1]): 5.89 µM; LC50 (CCRF-CEM [1]): > 100 µM; TGI (CCRF-CEM [1]; read-out: pTGI (converted)): 60.3 µM; GI50 (MCF7 [2]): 10.6 µM; GI50 (A498): 11.2 µM; CC50 (A498; [13]): 64.6 µM; TGI (A498; read-out: pTGI (converted)): 26.9 µM; GI50 (OVCAR-4): 7.24 µM; LC50 (50% net cell kill) (OVCAR-4): > 100 µM; TGI (OVCAR-4; read-out: pTGI (converted)): 89.1 µM; GI50 (OVCAR-3): 18.6 µM; LC50 (50% net cell death) (OVCAR-3): 72.4 µM; TGI (OVCAR-3; read-out: pTGI (converted)): 36.3 µM; GI50 (MCF7 [3]): 6.5 µM; GI50 (SF-539): 5.13 µM; LC50 (50% net cell kill) (SF-539): 75.9 µM; TGI (SF-539; read-out: pTGI (converted)): 22.4 µM; GI50 (PC-3): 5.75 µM; LC50 (50% net cell death) (PC-3): > 100 µM; TGI (PC-3; read-out: pTGI (converted)): 28.8 µM; GI50 (CCRF-CEM [4]): 3.8 µM; GI50 (NCI-H226): 2.88 µM; LC50 (50% net cell kill) (NCI-H226): 55 µM; TGI (NCI-H226; read-out: pTGI (converted)): 13.8 µM; GI50 (A549): 5.89 µM; CC50 (A549; [13]): > 100 µM; TGI (A549; read-out: pTGI (converted)): 32.4 µM; GI50 [5]: 0.955 µM; LC50 [5]: 58.9 µM; TGI ([5]; read-out: pTGI (converted)): 10.2 µM; GI50 (MDA-MB-435): 16.2 µM; LC50 (50% net cell death) (MDA-MB-435): 58.9 µM; TGI (MDA-MB-435; read-out: pTGI (converted)): 30.9 µM; GI50 (SNB-75): 13.5 µM and 1.91 µM; LC50 (SNB-75; Homo sapiens, SNB-75): > 100 µM; TGI (SNB-75; Homo sapiens, SNB-75, read-out: pTGI (converted)): 74.1 µM; GI50 (OVCAR-5): 10.5 µM; LC50 (50% net cell death) (OVCAR-5): > 100 µM; TGI (OVCAR-5; read-out: pTGI (converted)): 35.5 µM; GI50 [6]: 24 µM; LC50 (50% net cell death) [6]: 89.1 µM; TGI ([6]; read-out: pTGI (converted)): 46.8 µM; GI50 (COLO 205): 4.57 µM; LC50 (COLO 205): > 100 µM; TGI (COLO 205; read-out: pTGI (converted)): > 100 µM; GI50 (SK-MEL-28): 22.4 µM; CC50 (SK-MEL-28; [13]): > 100 µM; TGI (SK-MEL-28; read-out: pTGI (converted)): > 100 µM; GI50 (TK-10): 20.4 µM; CC50 (TK-10; [13]): 66.1 µM; TGI (TK-10; read-out: pTGI (converted)): 37.2 µM; GI50 (HOP-62): 4.37 µM; LC50 (50% net cell death) (HOP-62): 52.5 µM; TGI (HOP-62; read-out: pTGI (converted)): 17.8 µM; Activity (SF-268 [7]): 9%; GI50 (HCT-15): 3.31 µM; CC50 (HCT-15; [13]): 93.3 µM; TGI (HCT-15; read-out: pTGI (converted)): 18.6 µM; GI50 (HCT-116): 2.14 µM; LC50 (HCT-116): 49 µM; TGI (HCT-116; read-out: pTGI (converted)): 12.3 µM; Activity (MCF7 [8]): 6%; GI50 (U-251): 3.24 µM; CC50 (U-251; [13]): 70.8 µM; TGI (U-251; read-out: pTGI (converted)): 13.5 µM; GI50 (HT-29): 4.37 µM; LC50 (HT-29): > 100 µM; TGI (HT-29; read-out: pTGI (converted)): > 100 µM; GI50 (NCI-H460 [9]): 7.76 µM; CC50 (NCI-H460 [9]; [13]): > 100 µM; TGI (NCI-H460 [9]; read-out: pTGI (converted)): > 100 µM; RatioGI50 (CCRF-CEM [10]): 0.8; GI50 (HCC 2998): 5.89 µM; LC50 (HCC 2998): 57.5 µM; TGI (HCC 2998; read-out: pTGI (converted)): 20.9 µM; GI50 (MOLT-4): 3.63 µM; LC50 (MOLT-4): > 100 µM; TGI (MOLT-4; read-out: pTGI (converted)): 8.71 µM; GI50 (SNB-19): 8.91 µM; CC50 (SNB-19; [13]): > 100 µM; TGI (SNB-19; read-out: pTGI (converted)): > 100 µM; GI50 (UACC-257): 15.1 µM; LC50 (UACC-257): 72.4 µM; TGI (UACC-257; read-out: pTGI (converted)): 33.1 µM; Activity (NCI-H460 [11]): 0%; GI50 (SF-268 [12]): 21.4 µM; CC50 (SF-268 [12]; [13]): > 100 µM; TGI (SF-268 [12]; read-out: pTGI (converted)): 87.1 µM; GI50 (SW-620): 3.72 µM; CC50 (SW-620; [13]): > 100 µM; TGI (SW-620; read-out: pTGI (converted)): > 100 µM; GI50 (SK-MEL-2): 20.4 µM; LC50 (SK-MEL-2): 72.4 µM; TGI (SK-MEL-2; read-out: pTGI (converted)): 38.9 µM; GI50 (EKVX): 4.79 µM; LC50 (50% net cell kill) (EKVX): > 100 µM; TGI (EKVX; read-out: pTGI (converted)): 69.2 µM; GI50 (NCI/ADR-RES): 6.46 µM; LC50 (NCI/ADR-RES): > 100 µM; TGI (NCI/ADR-RES; read-out: pTGI (converted)): 32.4 µM; GI50 (OVCAR-8): 5.25 µM; LC50 (50% net cell death) (OVCAR-8): > 100 µM; TGI (OVCAR-8; read-out: pTGI (converted)): 33.1 µM; GI50 (IGROV-1): 10.2 µM; CC50 (IGROV-1; [13]): 63.1 µM; TGI (IGROV-1; read-out: pTGI (converted)): 25.7 µM; GI50 (T47D): 7.41 µM; LC50 (T47D): > 100 µM; TGI (T47D; read-out: pTGI (converted)): > 100 µM
